ChEMBL document CHEMBL1123121, “Aminotetralone analogues of ketamine: synthesis and evaluation of hypnotic and locomotor properties in mice” (1985)

test system: Mus musculus; experiment: Ability to cause […] in mice represented as no. of counts for each animal for a total of 90 min when 100 mg/kg dose was administered intraperitoneally; format: functional; conditions: route intraperitoneal
Method in brief: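 Mice given the compound intraperitoneally at 100 mg kg-1, dissolved in distilled water; controls received 0.2 mL normal saline. Each mouse was placed on an electronic activity monitor and its counts were recorded for 90 min after injection. Counts per minute were taken as total counts divided by 90. Six animals per group, mean ± SEM, groups compared by Duncan's multiple-range test. Experiments were run between 13.00 and 17.00 h at 20-24 °C.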

Row | Structure (SMILES) | Counts
1 | CNC1(C)C(=O)CCc2ccccc21 (stereo unspecified) | 25.8 min⁻¹
2 | CN(C)C1(C)C(=O)CCc2ccccc21 (stereo unspecified) | 22.9 min⁻¹
3 | CN(C)C1(C)c2ccccc2CCC1O (stereo unspecified) | 37.5 min⁻¹
4 | CC1(N)C(=O)CCc2ccccc21 (stereo unspecified) | 27.2 min⁻¹
5 | CNC1(C)c2ccccc2CCC1O (stereo unspecified) | 20.2 min⁻¹
6 | CC1(N)c2ccccc2CCC1O (stereo unspecified) | 16.2 min⁻¹
7 | CC1(N)CCc2ccccc2C1=O (stereo unspecified) | 60.6 min⁻¹
8 | CC1(N2CCCCC2)c2ccccc2CCC1O (stereo unspecified) | 21.6 min⁻¹
9 | CN(C)C1(C)CCc2ccccc2C1=O (stereo unspecified) | 67.1 min⁻¹
10 | CC1(N2CCCCC2)C(=O)CCc2ccccc21 (stereo unspecified) | 4.4 min⁻¹
11 | CNC1(c2ccccc2Cl)CCCCC1=O (stereo unspecified) [KETAMINE] | 94.3 min⁻¹
